Assay outcomes deposited in PubChem by The Scripps Research Institute Molecular Screening Center.
ADAM17 inh – inhibits human ADAM17. recombinant ADAM17, EDANS/DABCYL FRET peptide cleavage. inhibition, % at 6.95 µM. actives 0.83% (n = 370,000). AID 720648;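 active means inhibition above the mean of compounds lying between control limits plus 3 SD, set per campaign, cut at about 8.5% in these data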;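 further: 0% = DMSO-only wells as the low control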
Tn7 DDE FP – DD(E)-Tn7 binding inhibition, primary FP screen | inhibition, % at 8.3 µM | FP displacement of FITC-Tn7 peptide from fibrin DD(E); 0% = median of compound wells per plate | actives 0.13% (n = 370,000) | P02675;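 active means inhibition above the mean of compounds falling within the control limits plus 3 SD of them, cut at about 14% in these data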;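 further: 0% = plate median of compound wells and 100% = 10 µM Aha-Tn7 peptide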
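system = human fibrin DD(E) protein | quantity = DD(E) 2 µM final | medium = Tris/NaCl/CaCl2 buffer, pH 7.8 | also added = labelled Tn7 tracer, 0.1 µM | compound dosing = single point at 8.3 µM | timing = compound with protein 10 min, then 3 h after probe, room temperature | signal = FP measurement | benchmarks = Aha-Tn7 high control | repeats = one replicate per compound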
ADAM10 inh – inhibits human ADAM10 | inhibition, % at 7 µM | AID 720582 | actives 0.62% (n = 370,000) | recombinant ADAM10, EDANS/DABCYL FRET peptide cleavage, 3 h;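 active means inhibition above a per-campaign cutoff equal to the mean of compounds falling between control-based bounds plus 3 SD, cut at about 20% in these data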;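 further: 0% = DMSO wells while the 100% control is not disclosed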
PLC-beta3 inh – PLC-beta3 (human) inhibition, primary screen; AID 720704; Purified PLC-beta3, fluorogenic substrate, fluorescence; inhibition, % at 12.2 µM; actives 0.18% (n = 370,000); in the data active means inhibition above about 11%;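 further: 0% = median of compound wells on plate and 100% = full blocker control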
DDE Tn6 FP inh – inhibitors of Tn6 peptide binding to human fibrin DD(E); P02675; Fibrin DD(E) TRITC-Tn6 fluorescence polarization displacement; inhibition, % at 8.3 µM; actives 0.21% (n = 370,000);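 active means inhibition above a per-campaign cutoff: mean of compounds within control limits plus 3 SD, cut at about 15% in these data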;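 further: 0% = median of all compound wells on the plate and 100% = blocking peptide control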
PLC-gamma1 inh – blocks human PLC-gamma1 enzyme activity | inhibition, % at 12.2 µM | AID 720700 | actives 0.84% (n = 370,000) | P19174 | purified PLC-gamma1, fluorogenic substrate, fluorescence
PLCg1 ctr – PLC-gamma1 inhibition, counter-screen for PLC-beta3 hits. shares compounds with PLC-gamma1 inh. purified PLC-gamma1, fluorogenic substrate, fluorescence. inhibition, % at 12.3 µM. actives 3.1% (n = 3,300). AID 743258
PLCb3 confirm – confirmation of human PLC-beta3 inhibitors; inhibition, % at 12.3 µM; purified PLC-beta3, fluorogenic substrate fluorescence; actives 1% (n = 3,300); shares compounds with PLC-gamma1 inh; in the data active means inhibition above about 11%
* = called active by the depositor; / = no result shown. A selection: hits, their analogues and other compounds. The true share with any hit is near 2.3%. Unless noted, no stated cut-off is given here; in the data, active means inhibition above about 9.5%; inactive means the rest.

SMILES	ADAM17 inh	Tn7 DDE FP	ADAM10 inh	PLC-beta3 inh	DDE Tn6 FP inh	PLC-gamma1 inh	PLCg1 ctr	PLCb3 confirm
Cc1ccccc1NS(=O)(=O)c1cc(C(=O)NCCC2=CCCCC2)ccc1Cl	3.4	3.6	7.9	3.0	-8.5	1.7	/	/
CCOc1ccc(-c2n[nH]c(C)c2-c2ccccc2OC)c(O)c1	4.3	-1.1	19.1	2.4	4.1	2.2	/	/
Cc1ccc(N=Nc2c(N)n[nH]c2N)cc1	2.4	-7.7	2.9	3.5	6.0	8.8	/	/
CC(C(=O)N=Nc1c(O)[nH]c2ccccc12)n1cnc2ccccc2c1=O (centres undefined)	6.7	-0.5	10.8	15.7*	0.2	10.4*	-1.1	0.6
O=C(Cn1nc(C(=O)O)c2ccccc2c1=O)Nc1cc(Cl)ccc1-n1cncn1	-6.9	4.8	-5.4	-4.2	3.9	-1.2	/	/
C[C@H](O)[C@@H]1CN2CCc3c([nH]c4c(-c5ccc6c(c5)OCO6)cccc34)[C@@H]2C[C@@H]1N(C)C(=O)Nc1ccccc1	-1.6	-5.0	-7.1	-4.2	0.3	-2.5	/	/
CSc1ccccc1NC(=O)Cn1c(-c2cscn2)nc2ccccc21	0.4	0.9	9.7	7.9	2.4	9.8*	-7.2	0.0
CCOc1cc(CNCCc2ccc(S(N)(=O)=O)cc2)ccc1OCc1ccc(Cl)cc1	6.1	-4.1	11.7	9.2	-0.6	20.7*	2.8	1.6
O=C1C[C@H](c2ccc3ccccc3c2)N=C2N1/C(=C\c1ccccc1)[C@@H](c1ccccc1C(F)(F)F)N2Cc1ccc2c(c1)OCO2	3.5	0.9	2.4	3.4	7.7	1.6	/	/
COc1ccc(Cn2cc(CN3[C@H](Cc4ccccc4)COc4cc(Br)ccc4S3(=O)=O)nn2)cc1	-1.4	-1.7	-0.9	1.8	-2.2	3.2	/	/
COc1ccc(C#CCN(Cc2ccc(OC)cc2OC)C(N)=NC(=O)CCc2ccccc2)cc1	4.4	1.2	12.1	-6.0	-3.6	-3.1	/	/
O=C(NC(=S)Nc1c(F)cc(F)cc1Br)c1ccc2c(c1)OCCO2	2.3	4.2	11.2	8.6	0.6	12.8*	-5.2	-1.8
Clc1ccc(Cn2ccc(-c3ccc4c(c3)OCO4)n2)cc1Cl	8.6	-3.2	10.2	12.4*	-10.5	18.7*	7.3	8.7
COc1ccc(C(=O)Nc2ccccc2C(=O)N2CCOCC2)cc1Br	-2.4	-1.0	-0.1	-0.4	5.3	-0.3	/	/
COC(=O)C1CN(Cc2ccc(Cl)cc2)CCS(=O)(=O)N1Cc1cn(Cc2ccc(Cl)cc2)nn1 (centres undefined)	1.5	-5.6	7.0	1.4	0.5	0.8	/	/
CCOc1ccc(C)cc1S(=O)(=O)Nc1cccnc1	3.9	0.9	8.4	4.1	-1.8	9.8*	-20.2	-2.4
O=C(O)c1cccc(-c2csc(C(O)(c3ccccc3)C(F)(F)F)n2)c1 (centres undefined)	-1.4	0.9	-7.6	-1.8	-2.4	-0.9	/	/
O=C(O)Cn1ccnc1[N+](=O)[O-]	7.9	7.5	-2.8	5.9	0.3	10.1*	5.2	0.2
CC(C)(C)c1ccc(Cn2cnc(-c3ccc([N+](=O)[O-])cc3)c2)cc1	4.1	-8.4	5.5	-9.8	-7.9	-8.8	/	/
C[C@@H](C(=O)Nc1ccc2ccccc2c1)[C@H]1C[C@]1(C)[C@H](NC(=O)OCc1ccccc1)c1ccccc1	3.7	1.1	7.4	4.4	0.8	0.1	/	/
COc1ccc(-c2n[nH]c(C)c2-c2cscn2)c(O)c1	-1.2	5.6	-4.6	-6.0	-1.4	2.1	/	/
COC(=O)c1ccc(-c2ccc3c(c2)[C@]2(CCC[C@@H](O)[C@@H]2NC(=O)CCc2ccccc2)C(=O)N3Cc2ccccc2)cc1	-37.3	7.0	-77.2	-53.4	-5.1	-27.6	/	/
Cn1c(SCC(=O)c2c(N)n(C)c(=O)n(C)c2=O)nnc1-c1ccccc1	5.0	-2.9	6.3	3.3	-1.2	14.6*	-6.4	-0.7
COC(=O)CCC(C)C1CCC2C3CCC4CC(O)CCC4(C)C3=CC(=O)C12C (centres undefined)	4.7	-3.1	-3.0	11.1*	-2.1	2.3	-3.8	-2.9
COc1ccc(CN(C)CC(=O)Nc2ccc(Cl)cc2C(F)(F)F)c(OC)c1	-0.5	3.5	-4.3	-0.6	-3.6	12.6*	-1.8	1.5
SMILES	ADAM17 inh	Tn7 DDE FP	ADAM10 inh	PLC-beta3 inh	DDE Tn6 FP inh	PLC-gamma1 inh	PLCg1 ctr	PLCb3 confirm
O=C(CCc1ccccc1)Oc1ccccc1[N+](=O)[O-]	1.6	7.2	0.7	8.9	-3.5	12.9*	-7.8	0.4
Cn1c(=O)c2cc(S(=O)(=O)NC(Cc3ccccc3)C(=O)NCc3ccco3)ccc2n(C)c1=O (centres undefined)	1.3	3.5	-8.0	1.9	3.4	74.8*	-5.8	-2.1
CCOC(=O)c1c(CC(C)C)csc1NC(=O)CCl	7.7	-7.1	14.2	10.9*	-8.4	6.1	-3.5	-5.5
COC(=O)C1CN(Cc2ccc(OC)cc2)CCS(=O)(=O)N1Cc1cn(Cc2ccc(OC)cc2)nn1 (centres undefined)	1.6	3.1	-1.9	5.8	2.6	2.8	/	/
O=C1c2ccccc2C(=O)N1Cc1cccnc1	-0.8	-0.7	2.5	4.9	-3.7	12.4*	-5.2	0.0
CCOc1ccc(CCNC(=O)c2cc3ccsc3n2C)cc1OC	5.8	-1.4	6.7	-0.4	1.3	5.3	/	/
Cc1ccccc1Cn1cc(CN2[C@@H](Cc3ccccc3)COc3cc(Br)ccc3S2(=O)=O)nn1	-2.9	2.8	-12.2	-2.6	-0.1	0.1	/	/
O=C(CCn1c(=S)oc2ccccc21)NC1CCCCCCC1	3.7	2.1	2.8	-1.2	-0.1	10.0*	-3.8	0.2
CC(=O)NC1CC(C)(C)N(OC(C)=O)C(C)(C)C1	-1.2	-0.6	-9.1	1.0	4.8	10.4*	-8.0	-4.0
C/C(=N\Nc1ccc([N+](=O)[O-])cc1[N+](=O)[O-])C(C)(C)C(C(=O)O)C(=O)O	2.1	4.2	6.8	5.3	3.9	10.7*	-3.3	0.8
CN(C)S(=O)(=O)NC(c1ccccc1)c1ccccc1	4.4	-2.3	3.8	6.6	-1.7	12.2*	-3.9	0.8
O=[N+]([O-])c1ccccc1N=NNc1ccccc1	-3.5	-3.5	-9.6	0.9	4.1	5.2	/	/
COc1ccc(-c2cccc(NS(=O)(=O)c3cccc([N+](=O)[O-])c3)c2)nn1	-0.8	2.3	0.4	-2.2	-12.4	-2.1	/	/
CC(C)(C)c1ccc(CNc2nc(-c3ccccn3)nnc2-c2ccccc2)cc1	-1.7	-5.2	1.2	5.2	-17.8	17.8*	13.6*	15.2*
